Measurements collected from several papers.
Compare with care: the assays were run in different laboratories.
Nuclear receptor subfamily 4 group A member 2: Nuclear receptor subfamily 4 group A member 2 (Homo sapiens, UniProt P43354)
ADRA1B: Alpha-1B adrenergic receptor (ADRA1B, Homo sapiens, UniProt P35368)
P2RY14: P2Y purinoceptor 14 (P2RY14, Homo sapiens, UniProt Q15391)

With `CCCCCCCCC(=O)c1cc(O)c(O)c(O)c1` the Kd was 3.4 µM (Nuclear receptor subfamily 4 group A member 2; binding, ITC).
The Kd of `CCCCCCCCCCCCCCCC(=O)OC[C@H](COP(=O)(O)O[C@H]1[C@H](O)[C@@H](OP(=O)(O)O)[C@H](OP(=O)(O)O)[C@@H](OP(=O)(O)O)[C@H]1O)OC(=O)CCCCCCCCCCCCCCC` is reported as 0.188 µM (Heat shock protein beta-1 (HSPB1, Homo sapiens, UniProt P04792); binding, MST).
The Ki of `Cc1cc(Oc2ncccc2CN2CCN(c3ccccc3C#N)CC2)ccc1-c1c(C)c(=O)[nH]c(=O)n1C` is reported as 0.464 µM (ADRA1B; ligand displacement, radioligand).
The Ki of `O=C(O)c1cc(-c2ccc(-c3ccc(Cl)s3)cc2)c2ccc(-c3ccc(C(F)(F)F)cc3)cc2c1` is reported as 1.19 µM (P2RY14; ligand displacement in cells, flow cytometry).
`CN1C(C(=O)Nc2ccccn2)=C(O)c2sc(Cl)cc2S1(=O)=O` has a Kd of 1.4 µM (Nuclear receptor subfamily 4 group A member 2; binding, ITC).
`Cn1nccc1-c1ccc(-c2cc(C(=O)O)cc3cc(-c4ccc(C(F)(F)F)cc4)ccc23)cc1` gave a Ki of 0.0284 µM (P2RY14; ligand displacement in cells, flow cytometry).
`CCC(=O)NS(=O)(=O)c1ccc(-c2c(-c3ccccc3)noc2C)cc1` has a Kd of 1.6 µM (Nuclear receptor subfamily 4 group A member 2; binding, ITC).
With `Cc1cc(Oc2ncccc2CN2CCN(c3cccc(C)c3C)CC2)ccc1-c1c(C)c(=O)[nH]c(=O)n1C` the Ki was 4.42 µM (ADRA1B; ligand displacement, radioligand).
`Nc1ncnc2c1ncn2[C@@H]1O[C@H](COP(=O)(O)OP(=O)(O)OP(=O)(O)O)[C@@H](O)[C@H]1O` gave a Kd of 224 µM (P2X purinoceptor 7 (P2RX7, Homo sapiens, UniProt Q99572); binding, SPR).
`Cc1cc(Oc2ncccc2CN2CCN(c3cccc(Cl)c3)CC2)ccc1-c1c(C)c(=O)[nH]c(=O)n1C` gave a Ki of 0.646 µM (ADRA1B; ligand displacement, radioligand).
`COc1cccc2c(Nc3ccc4[nH]c(C(=O)N/N=C/c5ccc(SC)cc5)cc4c3)cc(C)nc12` gave a Kd of 2.8 µM (Nuclear receptor subfamily 4 group A member 2; binding, ITC).
With `COc1ccccc1N1CCN(Cc2cccnc2Oc2ccc(-c3c(C)c(=O)[nH]c(=O)n3C)c(C)c2)CC1` the Ki was 1.39 µM (ADRA1B; ligand displacement, radioligand).
For `O=C(O)c1cc(-c2ccc([C@H]3C[C@H]4C[C@@H]3CN4)cc2)c2ccc(-c3ccc(C(F)(F)F)cc3)cc2c1`, the Ki was 0.00181 µM (P2RY14; ligand displacement, flow cytometry).
`Cc1cc(Oc2ncccc2CN2CCN(CCc3ccccc3)CC2)ccc1-c1c(C)c(=O)[nH]c(=O)n1C` gave a Ki of 1.66 µM (ADRA1B; ligand displacement, radioligand).
`O=C(O)c1cc(-c2ccc(-n3cc(CCOP(=O)(O)O)nn3)cc2)c2ccc(-c3ccc(C(F)(F)F)cc3)cc2c1` has a Ki of 0.779 µM (P2RY14; ligand displacement in cells, flow cytometry).
